# Results from ChEMBL document CHEMBL6078622, “Enhancing outer membrane permeability of tetracycline antibiotics in P. aeruginosa using TOB-CIP conjugates” (RSC Med Chem, 2024).
# Calls of active or inactive are those of the source. No cut-off for these calls is given here.
# Columns and labels:
# Pseudomonas aeruginosa [1] = assay: Synergistic antibacterial activity against Pseudomonas aeruginosa PA200 assessed as fold change in eravacycline MIC by CLSI based broth-microdilution method relative to eravacycline alone; format: functional
# Pseudomonas aeruginosa [2] = assay: Antibacterial activity against Pseudomonas aeruginosa PA095 assessed as minocycline MIC by CLSI based broth-microdilution method; format: functional
# Escherichia = assay: Synergistic antibacterial activity against Escherichia 107115 assessed as fold change in minocycline MIC by CLSI based broth-microdilution method relative to minocycline alone; format: functional
# Method in brief: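 Checkerboard combination assay against E. coli EC107115 (MDR) and EC94474 (colistin-resistant), run in biological duplicates; the fold change is the tetracycline MIC in combination relative to its MIC alone.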
# Pseudomonas aeruginosa [3] = assay: Synergistic antibacterial activity against Pseudomonas aeruginosa PAO1 assessed as fold change in tigecycline MIC by checkerboard analysis relative to Tigecycline alone; format: functional
# Pseudomonas aeruginosa [4] = assay: Antibacterial activity against Pseudomonas aeruginosa PAO1 assessed as inhibition of bacterial growth by measuring fold change in MIC in presence of 5 % fetal bovine serum by CLSI protocol based assay; format: functional
# Pseudomonas aeruginosa [5] = assay: Antibacterial activity against Pseudomonas aeruginosa PA262 assessed as eravacycline MIC by CLSI based broth-microdilution method; format: functional
# Pseudomonas aeruginosa [6] = assay: Antibacterial activity against Pseudomonas aeruginosa PA101243 assessed as minocycline MIC by CLSI based broth-microdilution method; format: functional
# Pseudomonas aeruginosa [7] = assay: Synergistic antibacterial activity against Pseudomonas aeruginosa PA100036 assessed as fold change in tigecycline MIC by CLSI based broth-microdilution method relative to tigecycline alone; format: functional
# Pseudomonas aeruginosa [8] = assay: Synergistic antibacterial activity against Pseudomonas aeruginosa PA259 assessed as fractional inhibitory concentration index in presence of eravacycline by checkerboard assay; format: functional
# Pseudomonas aeruginosa [9] = assay: Antibacterial activity against Pseudomonas aeruginosa PA101243 assessed as doxycycline MIC by CLSI based broth-microdilution method; format: functional
# Pseudomonas aeruginosa [10] = assay: Synergistic antibacterial activity against Pseudomonas aeruginosa PA095 assessed as fold change in minocycline MIC by CLSI based broth-microdilution method relative to minocycline alone; format: functional
# Pseudomonas aeruginosa [11] = assay: Antibacterial activity against Pseudomonas aeruginosa PA095 assessed as eravacycline MIC by CLSI based broth-microdilution method; format: functional
# Pseudomonas aeruginosa [12] = assay: Antibacterial activity against Pseudomonas aeruginosa PA264 assessed as increase in bacterial load incubated for 2 hrs in presence of eravacycline by time kill assay; format: functional, organism-based
# Pseudomonas aeruginosa [13] = assay: Synergistic antibacterial activity against Pseudomonas aeruginosa PAO1 assessed as fold change in minocycline MIC by checkerboard analysis relative to minocycline alone; format: functional
# Pseudomonas aeruginosa [14] = assay: Synergistic antibacterial activity against Pseudomonas aeruginosa PA114228 assessed as fold change in doxycycline MIC by CLSI based broth-microdilution method relative to doxycycline alone; format: functional
# Pseudomonas aeruginosa [15] = assay: Synergistic antibacterial activity against Pseudomonas aeruginosa PA101243 assessed as fractional inhibitory concentration index in presence of eravacycline by checkerboard assay; format: functional
# Pseudomonas aeruginosa [16] = assay: Synergistic antibacterial activity against Pseudomonas aeruginosa PA262 assessed as fractional inhibitory concentration index in presence of tigecycline by checkerboard assay; format: functional
# Pseudomonas aeruginosa [17] = assay: Synergistic antibacterial activity against Pseudomonas aeruginosa PA101243 assessed as fold change in minocycline MIC by CLSI based broth-microdilution method relative to minocycline alone; format: functional
# Pseudomonas aeruginosa [18] = assay: Antibacterial activity against Pseudomonas aeruginosa PA114228 assessed as minocycline MIC by CLSI based broth-microdilution method; format: functional
# Pseudomonas aeruginosa [19] = assay: Antibacterial activity against Pseudomonas aeruginosa PA264 assessed as tigecycline MIC by CLSI based broth-microdilution method; format: functional
# Pseudomonas aeruginosa [20] = assay: Synergistic antibacterial activity against Pseudomonas aeruginosa PA095 in presence of tigecycline by checkerboard assay; format: functional
# Pseudomonas aeruginosa [21] = assay: Synergistic antibacterial activity against Pseudomonas aeruginosa PA100036 assessed as fold change in eravacycline MIC by CLSI based broth-microdilution method relative to eravacycline alone; format: functional
# Pseudomonas aeruginosa [22] = assay: Synergistic antibacterial activity against Pseudomonas aeruginosa PA100036 assessed as fold change in minocycline MIC by CLSI based broth-microdilution method relative to minocycline alone; format: functional
# Pseudomonas aeruginosa [23] = assay: Synergistic antibacterial activity against Pseudomonas aeruginosa PA259 assessed as fold change in minocycline MIC by CLSI based broth-microdilution method relative to minocycline alone; format: functional
# Pseudomonas aeruginosa [24] = assay: Synergistic antibacterial activity against Pseudomonas aeruginosa PA262 in presence of doxycycline by checkerboard assay; format: functional
# HepG2 = assay: Cytotoxicity against human HepG2 cells assessed as reduction in cell viability at 400 uM; format: functional, cell-based
# Pseudomonas aeruginosa [25] = assay: Synergistic antibacterial activity against Pseudomonas aeruginosa PA095 in presence of eravacycline by checkerboard assay; format: functional
# Pseudomonas aeruginosa [26] = assay: Synergistic antibacterial activity against Pseudomonas aeruginosa PA259 assessed as fold change in tigecycline MIC by CLSI based broth-microdilution method relative to tigecycline alone; format: functional
# Pseudomonas aeruginosa [27] = assay: Synergistic antibacterial activity against Pseudomonas aeruginosa PA264 assessed as fold change in eravacycline MIC by CLSI based broth-microdilution method relative to eravacycline alone; format: functional
# Pseudomonas aeruginosa [28] = assay: Synergistic antibacterial activity against Pseudomonas aeruginosa PA114228 assessed as fractional inhibitory concentration index in presence of doxycycline by checkerboard assay; format: functional
# Pseudomonas aeruginosa [29] = assay: Synergistic antibacterial activity against Pseudomonas aeruginosa PA095 in presence of minocycline by checkerboard assay; format: functional
# Pseudomonas aeruginosa [30] = assay: Synergistic antibacterial activity against Pseudomonas aeruginosa PA264 in presence of tigecycline by checkerboard assay; format: functional
# Pseudomonas aeruginosa [31] = assay: Synergistic antibacterial activity against Pseudomonas aeruginosa PA200 in presence of eravacycline by checkerboard assay; format: functional
# Pseudomonas aeruginosa [32] = assay: Antibacterial activity against Pseudomonas aeruginosa PA200 assessed as doxycycline MIC by CLSI based broth-microdilution method; format: functional
# Pseudomonas aeruginosa [33] = assay: Antibacterial activity against Pseudomonas aeruginosa PA264 assessed as minocycline MIC by CLSI based broth-microdilution method; format: functional
# Pseudomonas aeruginosa [34] = assay: Synergistic antibacterial activity against Pseudomonas aeruginosa PA114228 in presence of minocycline by checkerboard assay; format: functional
# Pseudomonas aeruginosa [35] = assay: Synergistic antibacterial activity against Pseudomonas aeruginosa PA101243 assessed as fractional inhibitory concentration index in presence of minocycline by checkerboard assay; format: functional
# Pseudomonas aeruginosa [36] = assay: Antibacterial activity against Pseudomonas aeruginosa PA100036 assessed as eravacycline MIC by CLSI based broth-microdilution method; format: functional
# Pseudomonas aeruginosa [37] = assay: Synergistic antibacterial activity against Pseudomonas aeruginosa PA264 assessed as fold change in minocycline MIC by CLSI based broth-microdilution method relative to minocycline alone; format: functional
# Pseudomonas aeruginosa [38] = assay: Synergistic antibacterial activity against Pseudomonas aeruginosa PA259 assessed as fractional inhibitory concentration index in presence of tigecycline by checkerboard assay; format: functional
# Pseudomonas aeruginosa [39] = assay: Synergistic antibacterial activity against Pseudomonas aeruginosa PA259 assessed as fold change in doxycycline MIC by CLSI based broth-microdilution method relative to doxycycline alone; format: functional
# Pseudomonas aeruginosa [40] = assay: Antibacterial activity against Pseudomonas aeruginosa PA114228 assessed as tigecycline MIC by CLSI based broth-microdilution method; format: functional
# Pseudomonas aeruginosa [41] = assay: Antibacterial activity against Pseudomonas aeruginosa PA259 assessed as eravacycline MIC by CLSI based broth-microdilution method; format: functional
# Pseudomonas aeruginosa [42] = assay: Antibacterial activity against Pseudomonas aeruginosa PA100036 assessed as tigecycline MIC by CLSI based broth-microdilution method; format: functional
smiles,measurement,setting,value
Cl.Cl.Cl.Cl.Cl.Cl.NC[C@H]1O[C@H](O[C@H]2[C@H](OCCCCCCCCCCCCNC(=O)c3cn(C4CC4)c4cc(N5CCNCC5)c(F)cc4c3=O)[C@@H](O[C@H]3O[C@H](CO)[C@@H](O)[C@H](N)[C@H]3O)[C@H](N)C[C@@H]2N)[C@H](N)C[C@@H]1O,fold change (FC),Pseudomonas aeruginosa [1],128
same,MIC,Pseudomonas aeruginosa [2],1 µg/mL
same,fold change (FC),Escherichia,32
same,fold change (FC),Pseudomonas aeruginosa [3],64
same,fold change (FC),Pseudomonas aeruginosa [4],>128
same,MIC,Pseudomonas aeruginosa [5],1 µg/mL
same,MIC,Pseudomonas aeruginosa [6],2 µg/mL
same,fold change (FC),Pseudomonas aeruginosa [7],64
same,fractional inhibitory concentration index (FICI),Pseudomonas aeruginosa [8],0.008
same,MIC,Pseudomonas aeruginosa [9],1 µg/mL
same,fold change (FC),Pseudomonas aeruginosa [10],8
same,MIC,Pseudomonas aeruginosa [11],1 µg/mL
same,Activity,Pseudomonas aeruginosa [12],Active
same,fold change (FC),Pseudomonas aeruginosa [13],64
same,fold change (FC),Pseudomonas aeruginosa [14],128
same,fractional inhibitory concentration index (FICI),Pseudomonas aeruginosa [15],0.625
same,fractional inhibitory concentration index (FICI),Pseudomonas aeruginosa [16],0.008
same,fold change (FC),Pseudomonas aeruginosa [17],4
same,MIC,Pseudomonas aeruginosa [18],64 µg/mL
same,MIC,Pseudomonas aeruginosa [19],0.5 µg/mL
same,MIC,Pseudomonas aeruginosa [20],2 µg/mL
same,fold change (FC),Pseudomonas aeruginosa [21],256
same,fold change (FC),Pseudomonas aeruginosa [22],256
same,fold change (FC),Pseudomonas aeruginosa [23],512
same,MIC,Pseudomonas aeruginosa [24],8 µg/mL
same,Activity,HepG2,Active
same,MIC,Pseudomonas aeruginosa [25],2 µg/mL
same,fold change (FC),Pseudomonas aeruginosa [26],128
same,fold change (FC),Pseudomonas aeruginosa [27],64
same,fractional inhibitory concentration index (FICI),Pseudomonas aeruginosa [28],0.004
same,MIC,Pseudomonas aeruginosa [29],2 µg/mL
same,MIC,Pseudomonas aeruginosa [30],8 µg/mL
same,MIC,Pseudomonas aeruginosa [31],8 µg/mL
same,MIC,Pseudomonas aeruginosa [32],2 µg/mL
same,MIC,Pseudomonas aeruginosa [33],0.5 µg/mL
same,MIC,Pseudomonas aeruginosa [34],8 µg/mL
same,fractional inhibitory concentration index (FICI),Pseudomonas aeruginosa [35],0.25
same,MIC,Pseudomonas aeruginosa [36],0.125 µg/mL
same,fold change (FC),Pseudomonas aeruginosa [37],128
same,fractional inhibitory concentration index (FICI),Pseudomonas aeruginosa [38],0.002
same,fold change (FC),Pseudomonas aeruginosa [39],128
same,MIC,Pseudomonas aeruginosa [40],16 µg/mL
same,MIC,Pseudomonas aeruginosa [41],0.062 µg/mL
same,MIC,Pseudomonas aeruginosa [42],0.5 µg/mL
